Test results taken from ChEMBL document CHEMBL1146308 (Bioorg Med Chem, 2007).

Each compound was assayed against T1, Acetylcholinesterase (Rattus norvegicus, UniProt P37136) (assay: Inhibition of AChE in rat cortex […]).
T1 sequence (P37136 whole entry): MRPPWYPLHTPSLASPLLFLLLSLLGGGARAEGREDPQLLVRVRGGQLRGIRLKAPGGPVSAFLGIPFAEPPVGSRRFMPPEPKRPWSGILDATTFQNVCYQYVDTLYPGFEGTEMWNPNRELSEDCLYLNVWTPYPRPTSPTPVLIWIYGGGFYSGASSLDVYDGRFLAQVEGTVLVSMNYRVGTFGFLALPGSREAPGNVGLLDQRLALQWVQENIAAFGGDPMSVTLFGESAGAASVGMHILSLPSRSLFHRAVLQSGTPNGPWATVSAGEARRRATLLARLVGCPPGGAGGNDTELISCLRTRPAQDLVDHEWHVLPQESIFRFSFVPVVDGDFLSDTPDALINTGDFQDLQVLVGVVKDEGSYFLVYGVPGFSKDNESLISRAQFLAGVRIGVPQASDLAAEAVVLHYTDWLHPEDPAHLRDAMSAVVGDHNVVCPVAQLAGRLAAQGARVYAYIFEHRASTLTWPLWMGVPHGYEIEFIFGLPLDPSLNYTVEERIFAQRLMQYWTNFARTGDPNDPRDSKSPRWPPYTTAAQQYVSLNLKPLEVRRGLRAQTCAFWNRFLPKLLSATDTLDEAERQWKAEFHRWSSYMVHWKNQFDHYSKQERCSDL

Compound	IC50 [µM]
CC1=C[C@H]2Cc3[nH]c(=O)ccc3[C@@]3(C1)[C@@H]2CCCN3CCCN(C)CCCCCCN(C)CCCN1CCC[C@@H]2[C@H]3C=C(C)C[C@]21c1ccc(=O)[nH]c1C3	0.0336
CC1=C[C@H]2Cc3[nH]c(=O)ccc3[C@@]3(C1)[C@@H]2CCCN3CCN(C)CCCCCCN(C)CCN1CCC[C@@H]2[C@H]3C=C(C)C[C@]21c1ccc(=O)[nH]c1C3	0.0784
CC1=C[C@H]2Cc3[nH]c(=O)ccc3[C@@]3(C1)[C@@H]2CCCN3C(=O)CCN1CCCN(CCC(=O)N2CCC[C@@H]3[C@H]4C=C(C)C[C@]32c2ccc(=O)[nH]c2C4)CC1	0.179
CC1=C[C@H]2Cc3[nH]c(=O)ccc3[C@@]3(C1)[C@@H]2CCCN3CCN(C)CCCCCCCCN(C)CCN1CCC[C@@H]2[C@H]3C=C(C)C[C@]21c1ccc(=O)[nH]c1C3	0.0201
COc1ccccc1CN(C)CCCCCCCCCCCCN(C)CC(=O)N1CCC[C@@H]2[C@H]3C=C(C)C[C@]21c1ccc(=O)[nH]c1C3	0.0622
CC1=C[C@H]2Cc3[nH]c(=O)ccc3[C@@]3(C1)[C@@H]2CCCN3CCN1CCN(CN2CCC[C@@H]3[C@H]4C=C(C)C[C@]32c2ccc(=O)[nH]c2C4)CC1	0.407
CC1=C[C@H]2Cc3[nH]c(=O)ccc3[C@@]3(C1)[C@@H]2CCCN3C(=O)CN1CCCN(CC(=O)N2CCC[C@@H]3[C@H]4C=C(C)C[C@]32c2ccc(=O)[nH]c2C4)CC1	0.204
CC1=C[C@H]2Cc3[nH]c(=O)ccc3[C@@]3(C1)[C@@H]2CCCN3C(=O)CN(C)CCCCCCCCCCCCN(C)Cc1ccc(F)cc1	0.309
CC1=C[C@H]2Cc3[nH]c(=O)ccc3[C@@]3(C1)[C@@H]2CCCN3C(=O)CCN(C)CCCCCCCCCCCCN(C)CCC(=O)N1CCC[C@@H]2[C@H]3C=C(C)C[C@]21c1ccc(=O)[nH]c1C3	0.0231
CCCN(CC(=O)N1CCC[C@@H]2[C@H]3C=C(C)C[C@]21c1ccc(=O)[nH]c1C3)CC(=O)n1c2c(ccc1=O)[C@@]13CC(C)=C[C@@H](C2)[C@H]1CCCN3	0.157
CC1=C[C@H]2Cc3[nH]c(=O)ccc3[C@@]3(C1)[C@@H]2CCCN3CCN(CCN1CCC[C@@H]2[C@H]3C=C(C)C[C@]21c1ccc(=O)[nH]c1C3)C1CC1	0.695
CC1=C[C@H]2Cc3[nH]c(=O)ccc3[C@@]3(C1)[C@@H]2CCCN3C(=O)CCN(C)CCCCCCCCN(C)CCC(=O)N1CCC[C@@H]2[C@H]3C=C(C)C[C@]21c1ccc(=O)[nH]c1C3	0.0185
CC1=C[C@H]2Cc3[nH]c(=O)ccc3[C@@]3(C1)[C@@H]2CCCN3CCCN(C)CCCCCCCCN(C)CCCN1CCC[C@@H]2[C@H]3C=C(C)C[C@]21c1ccc(=O)[nH]c1C3	0.0406
CC1=C[C@H]2Cc3[nH]c(=O)ccc3[C@@]3(C1)[C@@H]2CCCN3CCN(C)CCN(C)CCN1CCC[C@@H]2[C@H]3C=C(C)C[C@]21c1ccc(=O)[nH]c1C3	3.48
CC1=C[C@H]2Cc3[nH]c(=O)ccc3[C@@]3(C1)[C@@H]2CCCN3C(=O)CN(C)CCCCCCCCN(C)Cc1ccc(F)cc1	0.0565
CC1=C[C@H]2Cc3[nH]c(=O)ccc3[C@@]3(C1)[C@@H]2CCCN3C(=O)CN(C)CCN(C)CC(=O)N1CCC[C@@H]2[C@H]3C=C(C)C[C@]21c1ccc(=O)[nH]c1C3	1.02
CC1=C[C@H]2Cc3[nH]c(=O)ccc3[C@@]3(C1)[C@@H]2CCCN3C(=O)CN(C)CCCCCCCCN(C)CC(=O)N1CCC[C@@H]2[C@H]3C=C(C)C[C@]21c1ccc(=O)[nH]c1C3	0.0508

What follows are compounds tested against Butyrylcholinesterase (Rattus norvegicus, UniProt Q9JKC1) (assay: Inhibition of BuChE in rat serum).
Sequence of Butyrylcholinesterase (Q9JKC1 whole entry): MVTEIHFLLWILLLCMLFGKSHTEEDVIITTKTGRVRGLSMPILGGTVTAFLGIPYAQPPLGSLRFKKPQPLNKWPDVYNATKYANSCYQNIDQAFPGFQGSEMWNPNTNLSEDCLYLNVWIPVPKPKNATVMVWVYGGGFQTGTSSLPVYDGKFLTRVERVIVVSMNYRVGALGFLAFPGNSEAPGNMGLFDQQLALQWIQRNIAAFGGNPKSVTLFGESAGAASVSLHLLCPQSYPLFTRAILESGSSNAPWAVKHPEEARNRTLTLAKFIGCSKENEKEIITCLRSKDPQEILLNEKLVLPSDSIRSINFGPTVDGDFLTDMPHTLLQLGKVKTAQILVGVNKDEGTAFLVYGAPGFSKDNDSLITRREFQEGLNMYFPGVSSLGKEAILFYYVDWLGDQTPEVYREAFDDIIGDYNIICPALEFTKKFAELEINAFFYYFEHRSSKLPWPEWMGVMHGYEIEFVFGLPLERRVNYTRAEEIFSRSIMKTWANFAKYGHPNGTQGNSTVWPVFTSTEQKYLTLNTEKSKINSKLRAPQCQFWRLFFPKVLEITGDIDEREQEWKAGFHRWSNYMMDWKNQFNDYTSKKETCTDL
Assay type: cell-free
How it was run: (§1)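 Modified Ellman colorimetric cholinesterase assay. The AChE source was rat cortex homogenate and the BuChE source was rat serum. Inhibition was measured against each enzyme, and selectivity was taken as the BuChE IC50 over the AChE IC50.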

Compound	IC50 [µM]
CC1=C[C@H]2Cc3[nH]c(=O)ccc3[C@@]3(C1)[C@@H]2CCCN3C(=O)CN(C)CCCCCCCCCCN(C)Cc1cccnc1	12.9
CC1=C[C@H]2Cc3[nH]c(=O)ccc3[C@@]3(C1)[C@@H]2CCCN3CCN1CCN(CN2CCC[C@@H]3[C@H]4C=C(C)C[C@]32c2ccc(=O)[nH]c2C4)CC1	192
CC1=C[C@H]2Cc3[nH]c(=O)ccc3[C@@]3(C1)[C@@H]2CCCN3C(=O)CCN(C)CCCCCCCCCCCCN(C)CCC(=O)N1CCC[C@@H]2[C@H]3C=C(C)C[C@]21c1ccc(=O)[nH]c1C3	88.4
CC1=C[C@H]2Cc3[nH]c(=O)ccc3[C@@]3(C1)[C@@H]2CCCN3C(=O)CCN(C)CCCCCCCCN(C)CCC(=O)N1CCC[C@@H]2[C@H]3C=C(C)C[C@]21c1ccc(=O)[nH]c1C3	63
CC1=C[C@H]2Cc3[nH]c(=O)ccc3[C@@]3(C1)[C@@H]2CCCN3C(=O)CN(C)CCCCCCCCN(C)CC(=O)N1CCC[C@@H]2[C@H]3C=C(C)C[C@]21c1ccc(=O)[nH]c1C3	65.4

Species: Rattus norvegicus
Assay: Selectivity ratio of IC50 for rat BuChE to rat IC50 for AchE
How it was run: as §1

Compound	Ratio IC50
CC1=C[C@H]2Cc3[nH]c(=O)ccc3[C@@]3(C1)[C@@H]2CCCN3CCN1CCCN(CCN2CCC[C@@H]3[C@H]4C=C(C)C[C@]32c2ccc(=O)[nH]c2C4)CC1	573
CC1=C[C@H]2Cc3[nH]c(=O)ccc3[C@@]3(C1)[C@@H]2CCCN3C(=O)CN1CCN(CC(=O)N2CCC[C@@H]3[C@H]4C=C(C)C[C@]32c2ccc(=O)[nH]c2C4)CC1	> 157
CC1=C[C@H]2Cc3[nH]c(=O)ccc3[C@]3(C1)NCCC[C@H]23	12
CC1=C[C@H]2Cc3[nH]c(=O)ccc3[C@@]3(C1)[C@@H]2CCCN3CCN1CCN(CN2CCC[C@@H]3[C@H]4C=C(C)C[C@]32c2ccc(=O)[nH]c2C4)CC1	472
CC1=C[C@H]2Cc3[nH]c(=O)ccc3[C@@]3(C1)[C@@H]2CCCN3C(=O)CN1CCCN(CC(=O)N2CCC[C@@H]3[C@H]4C=C(C)C[C@]32c2ccc(=O)[nH]c2C4)CC1	838
CC1=C[C@H]2Cc3[nH]c(=O)ccc3[C@@]3(C1)[C@@H]2CCCN3C(=O)CCN(C)CCCCCCCCCCCCN(C)CCC(=O)N1CCC[C@@H]2[C@H]3C=C(C)C[C@]21c1ccc(=O)[nH]c1C3	3830
CC1=C[C@H]2Cc3[nH]c(=O)ccc3[C@@]3(C1)[C@@H]2CCCN3C(=O)CCN(C)CCCCCCCCN(C)CCC(=O)N1CCC[C@@H]2[C@H]3C=C(C)C[C@]21c1ccc(=O)[nH]c1C3	3400
CC1=C[C@H]2Cc3[nH]c(=O)ccc3[C@@]3(C1)[C@@H]2CCCN3C(=O)CN(C)CCCCCCCCN(C)CC(=O)N1CCC[C@@H]2[C@H]3C=C(C)C[C@]21c1ccc(=O)[nH]c1C3	1290
